Activity calls are given as the source filed them. The rule behind the calls is not given here.
Assays:
Canis familiaris [1] = experiment: Gastric antisecretory activity in food stimulated pavlov dogs by intrapouch administration; assay type: functional; conditions: Canis lupus familiaris
Method in brief: (§1)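 Adult female beagles (6–11 kg) with innervated Pavlov gastric pouches, food-deprived 14 h with water. After 30 min basal collection, prostaglandin in buffer-ethanol vehicle given into pouch via Thomas cannula; 30 min later pouch emptied and secretion stimulated by feeding canned dog food. Juice collected at 30-min intervals over 4 h; total acid output = volume × acidity. Percent reduction from control over 4 h.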

Rattus norvegicus = experiment: Compound was evaluated for diarrheagenic side effects in adult male rats by intragastric administration; assay type: functional; conditions: po
Method in brief: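 Adult Charles River male rats, 210–230 g, individually housed, fasted 24 h with water ad libitum. Logarithmically graded prostaglandin doses given orally (N = 6–12). Diarrhea scored all-or-none for 8 h after dosing.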

[2] = Selectivity ratio was evaluated by the quotient of diarrheal ED50 value divided by antisecretory ED50 x 10 E-3; assay type: functional
Method in brief: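 Quotient of diarrheal ED50 (male rats, oral graded doses, all-or-none diarrhea over 8 h) over antisecretory ED50 (Pavlov pouch beagles, intrapouch dosing, percent reduction of food-stimulated 4-h total acid output). Antisecretory ED50 from linear regression of dose-response, 3–6 doses and 2–4 dogs per dose.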

Canis familiaris [3] = experiment: Gastric antisecretory activity in food stimulated pavlov dogs by intrapouch administration; Inactive at 3.0 ug/Kg; assay type: functional, organism-based; conditions: Canis lupus familiaris; method in brief: as §1

| Compound | ED50 (Canis familiaris [1]) [µg/kg] | ED50 (Rattus norvegicus) [µg/kg] | Ratio [2] | ED50 (Canis familiaris [3]) |
| --- | --- | --- | --- | --- |
| C/C=C(C)\C=C\[C@](C)(O)C/C=C/[C@H]1[C@H](O)CC(=O)[C@@H]1CC/C=C\CCC(=O)OC | 0.016 | 1230 | 76 | – |
| C/C=C(C)/C=C/[C@](C)(O)C/C=C/[C@H]1[C@H](O)CC(=O)[C@@H]1CC/C=C\CCC(=O)OC | 0.003 | 185 | 62 | – |
| C/C=C\C=C\[C@](C)(O)C/C=C/[C@H]1[C@H](O)CC(=O)[C@@H]1CC/C=C\CCC(=O)OC | 0.009 | 306 | 34 | – |
| C=C/C=C(\C)[C@](C)(O)C/C=C/[C@H]1[C@H](O)CC(=O)[C@@H]1CC/C=C\CCC(=O)OC | – | > 3160 | – | inactive |
| C=C/C(C)=C/[C@](C)(O)C/C=C/[C@H]1[C@H](O)CC(=O)[C@@H]1CC/C=C\CCC(=O)OC | 0.71 | 1030 | 1.4 | – |
| COC(=O)CC/C=C\CC[C@H]1C(=O)C[C@@H](O)[C@@H]1/C=C/C[C@@](C)(O)/C=C/C(C)=C(C)C | 0.06 | > 3160 | > 53 | – |
| C/C=C/C=C/[C@](C)(O)C/C=C/[C@H]1[C@H](O)CC(=O)[C@@H]1CC/C=C\CCC(=O)OC | 0.03 | 250 | 8 | – |
| COC(=O)CC/C=C\CC[C@H]1C(=O)C[C@@H](O)[C@@H]1/C=C/C[C@@](C)(O)/C=C/C1=CCCC1 | 0.02 | > 3160 | > 158 | – |
| C=C/C=C/[C@](C)(O)C/C=C/[C@H]1[C@H](O)CC(=O)[C@@H]1CC/C=C\CCC(=O)OC | 0.007 | 243 | 35 | – |
| COC(=O)CC/C=C\CC[C@H]1C(=O)C[C@@H](O)[C@@H]1/C=C/C[C@@](C)(O)/C=C/C=C(C)C | 0.06 | > 3160 | > 53 | – |
| C=C(C)/C=C/[C@](C)(O)C/C=C/[C@H]1[C@H](O)CC(=O)[C@@H]1CC/C=C\CCC(=O)OC | 0.002 | 420 | 210 | – |
| CCCCC(C)(O)C/C=C/[C@H]1[C@H](O)CC(=O)[C@@H]1CC/C=C\CCC(=O)OC (stereo not given in full) [ENISOPROST] | 0.023 | 49 | 2 | – |

Source: ChEMBL document CHEMBL1125375, “Synthesis and structure-activity relationships of acyclic omega chain conjugated diene analogues of enisoprost” (1992)
